High-throughput results as filed in PubChem.
T cell HTS = T cell immune modulation candidate; 2C CD8+ T cell-vesicle binding, flow cytometry; active compounds read low; response (vesicle binding), % at 7 µM; actives 0.068% (n = 330,000); AID 2052;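 active = response, share of CD8 T cells binding vesicles, and their 90th percentile fluorescence all below set limits, cut at about 80% in these data, passing the limit was not always enough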;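 note: values below 100% mean blocked vesicle binding to the CD8+ T cells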
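Assay system – 2C mouse CD8+ T cells · Also added – QL9-loaded Drosophila micro-vesicles · Timing – Cell–vesicle co-incubation 1.5 h at 37 °C, staining 20 min on ice · Signal – flow cytometry of vesicle-bound cells · Measure – percent CD8+ FL2 mean versus row control · Controls – Peptide-free naked vesicles (low) and QL9 vesicles with 0.7% DMSO vehicle (high)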
C-LANA FP = KSHV C-LANA DNA binding inhibition; actives 0.078% (n = 340,000); MBP-C-LANA/FAM-LBS DNA binding, fluorescence polarization; inhibition, % at 9 µM;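 active = highest replicate inhibition at or above 60% at 9 µM, even if other replicates fall short; inactive = all replicates below 60% inhibition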;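 note: 0% = neutral control wells and 100% = 4 µM acridine orange control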
GRK2 aptamer HTS = inhibitors of human GRK2 displacing RNA aptamer; P25098; bead flow cytometry, FAM-aptamer displacement from GRK2; inhibition of aptamer binding, % at 10 µM; actives 0.59% (n = 330,000); AID 488847;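 active = inhibition of aptamer binding above 40%, roughly 3 SD of noise, on plates passing a quality check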;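 note: median bead fluorescence of bound FAM aptamer so fluorescent compounds give negative values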
Target sequence (P25098 whole entry, looked up): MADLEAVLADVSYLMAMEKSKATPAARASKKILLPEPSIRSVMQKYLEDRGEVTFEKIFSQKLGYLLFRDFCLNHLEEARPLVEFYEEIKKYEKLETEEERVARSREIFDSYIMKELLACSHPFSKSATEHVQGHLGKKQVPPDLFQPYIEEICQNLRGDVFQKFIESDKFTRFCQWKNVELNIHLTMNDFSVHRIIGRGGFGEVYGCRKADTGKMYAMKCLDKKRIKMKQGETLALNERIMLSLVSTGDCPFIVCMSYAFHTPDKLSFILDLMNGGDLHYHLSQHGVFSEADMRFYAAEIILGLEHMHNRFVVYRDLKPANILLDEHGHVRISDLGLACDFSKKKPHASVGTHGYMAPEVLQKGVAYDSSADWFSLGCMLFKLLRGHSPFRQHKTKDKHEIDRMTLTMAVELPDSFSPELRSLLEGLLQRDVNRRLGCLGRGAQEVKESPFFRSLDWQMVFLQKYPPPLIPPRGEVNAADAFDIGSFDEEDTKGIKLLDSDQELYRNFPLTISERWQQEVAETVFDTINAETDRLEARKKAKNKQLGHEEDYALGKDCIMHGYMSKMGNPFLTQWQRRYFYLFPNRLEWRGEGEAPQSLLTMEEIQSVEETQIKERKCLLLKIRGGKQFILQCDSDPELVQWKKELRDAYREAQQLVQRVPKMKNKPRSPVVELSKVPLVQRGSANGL
Keap1 Nrf2 FP = Keap1-Nrf2 (human) interaction inhibition. Q14145. Keap1 Kelch-Nrf2 peptide fluorescence polarization, 1536-well. inhibition, % at 9.4 µM. actives 0.15% (n = 340,000). AID 504523; in the data active = inhibition above about 12%;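 note: human Keap1 Kelch domain with fluorescein labeled Nrf2 9mer peptide probe; 0% = neutral control wells and 100% = peptide positive control; higher means more block of Keap1 binding to Nrf2 peptide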
MEX-5 binding = C. elegans MEX-5 TCR-2 RNA binding activity | activity score (negative = inhibition of binding), % at 10 µM | Q9XUB2 | MEX-5/FITC-TCR2 RNA binding, fluorescence polarization; active compounds read low | actives 0.38% (n = 300,000);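 active = inhibition past about -25% in most replicates, and total fluorescence under double the plate's negative control median, limit read from the data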;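 note: 0% = DMSO and -100% = 5 µM competing unlabeled TCR2 RNA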
EBV gp42 inh = inhibitors of Epstein-Barr virus glycoprotein 42. inhibition, % (tested at 21.74 µM). actives 0.42% (n = 220,000). AID 1085. Q1HVG2. Fluorescence polarization binding assay, mP read-out; in the data active = inhibition above about 50%
GRK2 inh confirm = human GRK2 inhibition confirmation, cherry pick 1. aptamer displacement, % at 10 µM. bead-bound GRK2, FAM-aptamer displacement, flow cytometry. AID 504451. actives 4% (n = 2,000). shares compounds with GRK2 aptamer HTS;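 active = aptamer displacement above 40%, near three times the noise of non-fluorescent compounds, on plates passing quality checks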;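 note: negative values mostly reflect intrinsic compound fluorescence rather than true enhancement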
Aptamer quench 1 = quenches fluorescent RNA aptamer, GRK2 hit artifact. shares compounds with GRK2 aptamer HTS. Fluorescent RNA aptamer beads, quenching, flow cytometry; active compounds read high. fluorescence change (kMESF span), kMESF (concentration not given with the values). 110 tested, under 10 active;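 active = compounds whose bead fluorescence drops by more than 37 kMESF across the dose range, marking them as dye quenchers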
FAM quench CP1 = counter-screen for GRK2 aptamer inhibitors: fluorescent aptamer quenchers | shares compounds with GRK2 aptamer HTS | Carboxyfluorescein RNA aptamer on beads, flow cytometry quenching; active compounds read low | fluorescence response (% of DMSO), % at 10 µM | 2,000 tested, under 10 active | AID 504580;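 active = compounds that quench the bead-bound fluorescent RNA probe, cutting fluorescence to under half of the solvent control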;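 note: counterscreen run without GRK2 so only probe quenching by compound is measured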
GRK2 confirm 2 = confirmation of human GRK2 inhibitors binding RNA aptamer site. inhibition of aptamer binding, % at 10 µM. shares compounds with GRK2 aptamer HTS. bead-bound GRK2, FAM-aptamer displacement, flow cytometry. 360 tested, under 10 active;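 active = inhibition of aptamer binding above 40%, about triple the noise seen with nonglowing compounds, on plates passing quality control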;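 note: negative values mostly come from compounds that fluoresce themselves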
Aptamer quench 2 = counter-screen for GRK2 aptamer inhibitors: fluorescent aptamer quenchers; shares compounds with GRK2 aptamer HTS; Streptavidin beads, FAM-RNA aptamer fluorescence quenching, flow cytometry; change in fluorescence (kMESF span), kMESF (no concentration beside the values); 25 tested, under 10 active;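 active = compounds quenching the bead-bound labeled aptamer, with fluorescence dropping by more than 37 kMESF over the dose range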
FAM quench SP = quenches fluorescent RNA aptamer, GRK2 hit artifact. 360 tested, under 10 active. fluorescence response vs DMSO, % at 10 µM. carboxyfluorescein RNA aptamer beads, flow cytometry quenching; active compounds read low. AID 588494. shares compounds with GRK2 aptamer HTS;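 active = response vs DMSO under 50%, meaning signal dropped by over half, treated as fluorescence quencher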;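 note: labelled aptamer on streptavidin beads without GRK2 as a quench counter-screen; 100% = bead fluorescence of DMSO wells and lower means quenching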
FAM quench DR = quenches fluorescent RNA aptamer, GRK2 hit artifact | shares compounds with GRK2 aptamer HTS | Bead-bound FAM RNA aptamer fluorescence quenching, flow cytometry; active compounds read low | fluorescence ratio to DMSO, % at 11.1 µM | 35 tested, under 10 active | AID 588496;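 active = compounds that dim the fluorescent label, raw bead signal shifting by over 33 units between lowest and highest dose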
Starred values were filed as active, the others as inactive; i = inactive; x = no result shown. A selection: hits, their analogues and other compounds. The true share with any hit is near 1.3%.

SMILES	T cell HTS	C-LANA FP	GRK2 aptamer HTS	Keap1 Nrf2 FP	MEX-5 binding	EBV gp42 inh	GRK2 inh confirm	FAM quench CP1	others
Cc1cc(S(=O)(=O)N2CCCCC2CCNC(=O)C(=O)NCc2cccnc2)ccc1F (stereo unspecified)	131	1	100*	-1	3	x	1	104
CN(C)CCCN(C(=O)c1ccc2c(c1)OCCO2)c1nc2cc3c(cc2s1)OCO3	0	-3	0	3	1	x	x	x
COc1ccc(CCNCc2ccc(OCc3ccccc3)cc2)cc1	163	0	58*	-3	0	x	-8	98
CC1(C(=O)NC2CCCC2)CCC(=O)N1Cc1ccc2c(c1)OCO2 (stereo unspecified)	331	2	4	0	-2	-12	x	x
O=C1NC(Cc2ccccc2)c2nc3cc(F)ccc3c(=O)n2-c2ccc(Cl)cc21 (stereo unspecified)	580	x	0	x	x	x	x	x
CCOc1ccccc1NC(=O)CCS(=O)(=O)c1ccc(Br)cc1	5	19	98*	-3	1	x	92*	95	Aptamer quench 1=-4;Aptamer quench 2=0.2;FAM quench DR=100
Cc1cc([N+](=O)[O-])nn1CC(=O)Nc1nc2ccccc2s1	i	-1	16	-2	-4	-6	x	x
Cc1cc(-c2cccnc2)c(C#N)c(SCC#N)n1	425	-1	84*	-3	3	-22	1	98
C=CCn1c(SCC(=O)Nc2ncc(Cc3ccc(Br)cc3)s2)nnc1-c1ccncc1	465	0	91*	-5	1	10	7	97
O=C(c1ccc(C(F)(F)F)cc1)C1CCCN(C(=O)CCn2cncn2)C1 (stereo unspecified)	271	0	2	0	6	x	x	x
COc1cc(C(=O)Nc2cccnc2)cc(OC)c1OC	236	-1	0	-1	1	x	x	x
Cc1ccc(C)c(NC(=O)c2cnn3ccccc23)c1	256	0	28	1	0	-13	-1	101
Nc1c2c(nc3sc4c(c13)CCCC4)CCCCCC2	251	0	83*	0	0	-1	-4	92
CSc1ccccc1NC(=O)N1CCC(CO)(CC2CCCCO2)CC1 (stereo unspecified)	525	0	0	1	-2	-10	x	x
CCOC(=O)N1CCN(C(=O)c2noc3c2COc2ccccc2-3)CC1	238	-1	0	-3	1	x	x	x
O=C(c1cccc(Br)c1)N1CCCc2ccccc21	126	-1	0	2	0	x	x	x
Cc1ccc(-n2c(N)c(C#N)c(-c3ccc(Cl)cc3)c(C#N)c2=O)cc1	574	1	0	0	2	-9	x	x
O=C(O)CSc1nc2sc3c(c2c(=O)n1-c1ccccc1)CCC3	320	-1	3	-6	-2	-13	x	x	GRK2 confirm 2=-22;FAM quench SP=104
O=C(CCNC(=O)c1ccc(Br)cc1)NCc1ccco1	346	0	1	-3	0	x	x	x
CCN1C(=O)/C(=C2\SC(=S)N(CCCOC)C2=O)c2ccccc21	279	0	0	-1	-2	-4	x	x
CCCc1ccc(OCc2ccc(C(=O)N3CCN(c4ccccn4)CC3)o2)c(OC)c1	441	0	47*	4	3	-7	2	96
Cn1c(SCc2cccc(F)c2)nnc1-c1ccccn1	148	-1	58*	-4	-1	-11	-2	100
O=C(Nc1cccc(-c2ccc(N3CCOCC3)nn2)c1)c1ccc([N+](=O)[O-])cc1	354	1	1	-2	-1	x	x	x
Cc1cc(C)cc(C(=O)N2CCN(c3ccccn3)CC2)c1	i	0	3	-7	0	-10	-4	99
CC(=O)c1cc2c(cc1NC(=O)C1CC=CCC1C(=O)O)OCO2 (stereo unspecified)	597	0	4	1	-2	-1	x	x
Cc1cn(C2OC(COC(=O)c3ccccc3)C(OC(=O)c3ccccc3)C2OC(=O)c2ccccc2)c(=O)[nH]c1=O (stereo unspecified)	440	0	100*	0	2	-16	-1	104
Cc1ccc(Cl)cc1C1=CC(=O)C[C@H](c2ccc(F)cc2)C1	237	0	64*	-2	x	x	3	110
COc1ccc2c(c1)C(=O)N(c1ccccc1C)C(=O)C2(C)C	158	-1	78*	3	1	-8	2	99
